Measured values pooled from the literature.
Lines come from different studies, so protocols differ.
Target: Mitogen-activated protein kinase 1 (MAPK1, Homo sapiens, UniProt P28482)

SMILES	read-out	action	technique	tested at	quantity	value
CN(c1ncccc1CNc1nc(Nc2ccc3c(c2)CC(=O)N3)ncc1C(F)(F)F)S(C)(=O)=O	enzyme activity	inhibitor		1 µM	inhibition	88.1%
Cc1noc([C@H]2C[C@@H](c3ccc(C(F)(F)F)cc3)CN(C(=O)N3CCS(=O)(=O)C3)C2)n1	cell-free assay		competition with immobilised ligand	1 µM	remaining binding	100%
Cc1ccc(Nc2nccc(N(C)c3ccc4c(C)n(C)nc4c3)n2)cc1S(N)(=O)=O	enzyme activity	inhibitor		0.3 µM	inhibition	-1%
Nc1ncnc2occ(-c3ccc(NC(=O)Nc4cc(C(F)(F)F)ccc4F)cc3)c12	cell-free assay	inhibitor		20 µM	remaining signal	100%
COc1cc(/C=C/C(=O)CC(=O)/C=C/c2ccc(O)c(OC)c2)ccc1O	enzyme activity	inhibitor		1 µM	activity vs control	75%
O=C1NC(=O)c2cc(Nc3ccc(F)cc3)c(Nc3ccc(F)cc3)cc21	cell-free assay			0.5 µM	remaining signal	121%
COc1cc(Nc2cnc(C#N)c(O[C@H](C)CN(C)C)n2)ncc1-c1cnn(C)c1	enzyme activity	inhibitor	radiometric	1 µM	remaining activity	101%
Cc1sc(C(=O)NC2COC2)cc1-n1cc(NC(=O)Nc2c(F)cccc2Cl)cn1	enzyme activity	inhibitor		10 µM	remaining activity	90.8%
CN([C@@H]1CCc2c(CC(=O)O)c3cc(S(C)(=O)=O)ccc3n2C1)S(=O)(=O)c1ccc(F)cc1	cell-free assay		competition with immobilised ligand	1 µM	remaining binding	77%
CC(C)(C)C(=O)c1sc(NC2CCCCC2)nc1N	enzyme activity	inhibitor		10 µM	remaining activity	95%
C[C@H](c1ccnc(Nc2nc3ccc(-c4cc(N(C)C)ncn4)cc3[nH]2)c1)N1CCN(C(=O)CC(F)(F)F)CC1	cell-free assay		competition with immobilised ligand	0.1 µM	remaining binding	78%
CCN(CC)CCNC(=O)c1c(C)[nH]c(/C=C2\C(=O)Nc3ccc(F)cc32)c1C	enzyme activity	inhibitor		0.3 µM	inhibition	-6%
CCC(=O)N[C@H]1CC[C@@H](C(=O)N(C)c2ccc(-c3nc4ccccc4o3)cc2)C1	cell-free assay		competition with immobilised ligand	1 µM	remaining binding	76%
Cc1cnc(NC2CCOCC2)nc1-n1cnc(C(=O)NC(CN)c2cc(F)cc(Cl)c2)c1 (stereo not drawn)	enzyme activity	inhibitor	radiometric	1 µM	remaining activity	2%
COc1cc2ncnc(Nc3ccc(Oc4ccccc4)c(C)c3C)c2cc1OC	enzyme activity	inhibitor		1 µM	inhibition	-2%
Cc1ccc(NC(=O)c2ccc(CN3CCN(C)CC3)cc2)cc1Nc1nc(-c2cccnc2)cs1	cell-free assay			0.5 µM	remaining signal	91.6%
O=C(Nc1cnn(-c2csc(C(=O)NC3COC3)c2)c1)Nc1ccccc1Cl	enzyme activity	inhibitor		5 µM	remaining activity	110%

SMILES	read-out	action	technique	tested at	quantity	value
CO[C@@H](C)c1c(Nc2ccc([C@@H](N(C)C(=O)C3CCS(=O)(=O)CC3)C(F)(F)F)cc2)cnc2cc(Cl)nn12	cell-free assay		competition with immobilised ligand	1 µM	remaining binding	100%
COc1cccc(-c2cc(=O)c3ccccc3o2)c1N	cell-free assay			0.5 µM	remaining signal	97.1%
CN(C)C1CCN(CC#Cc2nn(C3CCCC3)c3nc(NCc4ccccc4)ncc23)C1 (stereo not drawn)	enzyme activity	inhibitor	FRET	10 µM	inhibition	2%
CC1=C(C#N)C(c2ccc3c(c2)c(NC(=O)c2ccccc2C)nn3C)C(C#N)=C(C)N1	cell-free assay		competition with immobilised ligand	1 µM	remaining binding	80%
CCOc1cc(-c2nncn2C)ccc1Nc1ncc2cc(C)nc(NCC(C)(C)C)c2n1	enzyme activity	inhibitor	FRET	1 µM	inhibition	< 15%
CC(=O)N1CCC(c2ccc(C(=O)NC3=NCCN3)cc2C(F)(F)F)CC1	cell-free assay		competition with immobilised ligand	1 µM	remaining binding	100%
CSc1nc(C)c(-c2ccnc(Nc3ccc(N4CCOCC4)cc3)c2)[nH]1	enzyme activity	inhibitor		10 µM	inhibition	5.3%
Nc1nc(NC2CCCCC2)sc1C(=O)c1ccccc1	enzyme activity	inhibitor		10 µM	remaining activity	16%
Cc1cc(-n2nc(Cc3cc(F)cc(C(F)(F)F)c3)nc2C)ccc1C(N)=O	cell-free assay		competition with immobilised ligand	1 µM	remaining binding	100%
CC(C)(C)c1nc2c(s1)c1nc(N)ncc1c1ccc(NS(=O)(=O)c3c(F)cccc3F)c(F)c12	enzyme activity	inhibitor	radiometric	1 µM	remaining activity	99%
Cc1ccc(C(=O)NCc2ccsc2)cc1C#Cc1cn(C(C)C)c2ncnc(N)c12	enzyme activity	inhibitor		1 µM	activity vs control	98%
O=C1Cc2c([nH]c3ccc(Br)cc23)-c2ccccc2N1	cell-free assay			0.5 µM	remaining signal	90.5%
Oc1cccc(-c2nc(N3CCOCC3)c3oc4ncccc4c3n2)c1	enzyme activity	inhibitor		10 µM	remaining activity	106%
Nc1[nH]nc2nnc(-c3c(-c4ccccc4)nn4ccccc34)cc12	cell-free assay			0.5 µM	remaining signal	87.2%
CCCOc1ccc(OC)c(F)c1C(=O)c1ccc(C(=O)N[C@@H]2CNC[C@H]2NC(=O)c2ccc3[nH]ncc3c2)cc1	enzyme activity	inhibitor		10 µM	remaining activity	86%
CC(C)c1ccc(NC(=O)c2cccs2)c(-c2nc3ccccc3[nH]c2=O)c1	enzyme activity	inhibitor		1 µM	activity vs control	110%
